According to ChEMBL document CHEMBL1153847, “Synthesis and in vitro cytotoxic evaluation of novel 3,4,5-trimethoxyphenyl substituted beta-carboline derivatives” (Eur J Med Chem, 2009):

Experiments:
Type in all cases: functional, cell-based
[1] = system: HeLa; assay: Cytotoxicity against human HeLa cells by MTT assay
Summary of the method: (§1)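 Cells grown in RPMI-1640 with 10% (v/v) fetal calf serum, penicillin and streptomycin, at 37 °C in humidified 5% CO2. Compounds dissolved as DMSO stocks, with final DMSO in the medium at 2% (v/v) or lower. Run in 96-well microtitre cultures with MTT staining, following a published procedure with slight modification.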

[2] = system: Bel-7402; assay: Cytotoxicity against human Bel7402 cells by MTT assay; summary of the method: as §1
[3] = system: BGC-823; assay: Cytotoxicity against human BGC823 cells by MTT assay; summary of the method: as §1
[4] = system: HepG2; assay: Cytotoxicity against human HepG2 cells by MTT assay; summary of the method: as §1
[5] = system: MCF7; assay: Cytotoxicity against human MCF7 cells by MTT assay; summary of the method: as §1

Compound | IC50 [1] [µM] | IC50 [2] [µM] | IC50 [3] [µM] | IC50 [4] [µM] | IC50 [5] [µM]
CCOC(=O)c1cc2c3ccccc3n(CC)c2c(-c2cc(OC)c(OC)c(OC)c2)n1 | > 100 | > 100 | 53.2 | > 100 | > 100
CCCCn1c2ccccc2c2cc(C(=O)O)nc(-c3cc(OC)c(OC)c(OC)c3)c21 | > 100 | > 100 | 51.1 | > 100 | > 100
COc1cc(-c2nc(C=O)cc3c4ccccc4n(C)c23)cc(OC)c1OC | > 100 | > 100 | > 100 | > 100 | > 100
CCn1c2ccccc2c2cc(CO)nc(-c3cc(OC)c(OC)c(OC)c3)c21 | > 100 | > 100 | > 100 | > 100 | > 100
COc1cc(-c2nc(C(=O)O)cc3c4ccccc4n(C)c23)cc(OC)c1OC | > 100 | > 100 | 91.1 | > 100 | > 100
CCn1c2ccccc2c2cc(C(=O)O)nc(-c3cc(OC)c(OC)c(OC)c3)c21 | > 100 | 61.4 | 66.5 | > 100 | > 100
CCOC(=O)c1cc2c3ccccc3n(CCCc3ccccc3)c2c(-c2cc(OC)c(OC)c(OC)c2)n1 | > 100 | > 100 | 95.4 | > 100 | > 100
COc1cc(-c2nc(C(=O)NCCO)cc3c4ccccc4n(C)c23)cc(OC)c1OC | > 100 | > 100 | 90.9 | > 100 | 95.5
COc1cc(-c2nccc3c4ccccc4n(C)c23)cc(OC)c1OC | 71.8 | 91.1 | 43.2 | 86.8 | 74.2
CCCCn1c2ccccc2c2ccnc(-c3cc(OC)c(OC)c(OC)c3)c21 | 44.2 | 42.5 | 27.5 | 51.9 | 51.8
COc1cc(-c2nc(CO)cc3c4ccccc4n(CCCc4ccccc4)c23)cc(OC)c1OC | > 100 | > 100 | > 100 | > 100 | > 100
CCOC(=O)c1cc2c3ccccc3n(C)c2c(-c2cc(OC)c(OC)c(OC)c2)n1 | > 100 | > 100 | 56.6 | > 100 | > 100
COc1cc(-c2nccc3c2[nH]c2ccccc23)cc(OC)c1OC | 19.6 | 43.8 | 43.1 | 63.2 | 31.7
CCOC(=O)c1cc2c([nH]c3ccccc32)c(-c2cc(OC)c(OC)c(OC)c2)n1 | > 100 | > 100 | 96.6 | > 100 | 92.3
CCCCn1c2ccccc2c2cc(C=O)nc(-c3cc(OC)c(OC)c(OC)c3)c21 | > 100 | > 100 | > 100 | > 100 | > 100
COc1cc(-c2nc(CO)cc3c4ccccc4n(C)c23)cc(OC)c1OC | > 100 | > 100 | > 100 | > 100 | > 100
CCCCn1c2ccccc2c2cc(C(=O)OCC)nc(-c3cc(OC)c(OC)c(OC)c3)c21 | > 100 | > 100 | 27.3 | > 100 | 43.6
CCn1c2ccccc2c2cc(C=O)nc(-c3cc(OC)c(OC)c(OC)c3)c21 | > 100 | > 100 | > 100 | > 100 | > 100
CCn1c2ccccc2c2cc(C(=O)NCCO)nc(-c3cc(OC)c(OC)c(OC)c3)c21 | > 100 | > 100 | 74.7 | > 100 | 53.8
CCCCn1c2ccccc2c2cc(CO)nc(-c3cc(OC)c(OC)c(OC)c3)c21 | > 100 | > 100 | > 100 | > 100 | > 100
COc1ccc2c(c1)[nH]c1c(C)nccc12 [HARMINE] | 60 | 54 | 68 | 46 | 72
CCCCn1c2ccccc2c2cc(C(=O)NCCO)nc(-c3cc(OC)c(OC)c(OC)c3)c21 | > 100 | > 100 | 37.2 | 87.4 | 31.6
CCn1c2ccccc2c2ccnc(-c3cc(OC)c(OC)c(OC)c3)c21 | 50.9 | 43.9 | 35.2 | > 100 | 72.7
COc1cc(-c2nc(C=O)cc3c4ccccc4n(CCCc4ccccc4)c23)cc(OC)c1OC | > 100 | > 100 | > 100 | > 100 | > 100
